Screening results as filed in PubChem.
This is a sample that favours compounds with a hit; in the whole collection about 2% have one here.
TNF death inh = inhibitors of TNF-alpha triggered necroptosis, primary screen, cell-based, Jurkat FADD-/-, single concentration; Jurkat FADD-/- TNF necroptosis rescue, ATP luminescence, 24 h; 0 = TNF only, 100 = no-TNF cells; 0.068% of 220,000 active; activation (protection from cell death), % at 10 µM; AID 463075, 2010;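 active = activation, meaning protection from cell death, of at least 50% relative to plate controls; inactive = activation below 50%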;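 note: necroptosis triggered by 40 ng/mL TNF-alpha added together with compound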
L929 necroptosis = inhibitors of zVAD-triggered necroptosis, primary screen, L929 cells. AID 1377, 2008. viability rescue, % at 10 µM. L929 zVAD necroptosis rescue, ATP luminescence, 24 h; with zVAD 60 µM. 0.38% of 220,000 active;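 active = activation, scaled between plate controls, above about 75%, limit read from the data; inactive = activation under that limit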;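 note: 0% = zVAD with DMSO and 100% = DMSO alone without zVAD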
Tb hexokinase = Trypanosoma brucei hexokinase 1 inhibitors, primary screen, biochemical, G6PDH-coupled NADH absorbance, MLSCN library; recombinant TbHK1, G6PDH-coupled NADH A340; 0.11% of 220,000 active; inhibition, % at 10 µM;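 active = inhibition of 50% or more in the single-dose primary screen; inactive = inhibition below 50%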
Lipid droplet = inhibitors of hepatocyte lipid droplet formation, primary screen, imaging, high-throughput imaging, BODIPY stain | AML12 mouse hepatocytes, oleate lipid droplets | inhibition, % at 6.5 µM | 0.4% of 240,000 active;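 active = lipid droplet intensity inhibited by at least 50%, with more than 500 cells counted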
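Material – AML12 mouse liver cells · Also added – oleate loading, 100 µM · Compound dosing – 6.5 µM single-point dosing · Times – overnight treatment with compound plus oleate · Measured by – fluorescence imaging, 20x objective, two fields per well · Read-out – percent inhibition of filter-corrected integrated lipid droplet intensity per well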
PfM18AAP inh = PfM18AAP inhibitors, malaria aminopeptidase, primary screen, biochemical, QFRET, recombinant enzyme; H-Glu-NHMec fluorogenic cleavage; inhibition, % at 7.35 µM; 1.2% of 290,000 active; AID 1822, 2009;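 active = inhibition above the campaign mean inhibition over all tested compounds plus 3 SD, cut at about 28% in these data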;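 note: 0% = plate median of test compound wells and 100% = 2 mM ZnCl2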
RBBP9 inh = human RBBP9 inhibitors, primary screen, biochemical, fluorescence polarization, FP-Rh probe, HTS. Serine hydrolase RBBP9 (Homo sapiens), O75884. inhibition, % at 7.94 µM. recombinant RBBP9. 0.2% of 220,000 active. AID 1515, 2009;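 active = inhibition above the campaign mean of all tested compounds plus 3 SD, cut at about 14% in these data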;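 note: plate controls were DMSO wells with RBBP9 for no effect and wells lacking RBBP9 protein for full effect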
Target sequence (O75884 whole entry, looked up): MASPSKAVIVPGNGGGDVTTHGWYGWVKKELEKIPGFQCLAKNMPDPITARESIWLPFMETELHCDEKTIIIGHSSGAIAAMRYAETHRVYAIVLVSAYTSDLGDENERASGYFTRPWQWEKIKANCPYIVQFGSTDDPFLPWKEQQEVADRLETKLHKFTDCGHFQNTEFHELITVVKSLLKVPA
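system = RBBP9 protein | input = RBBP9 at 2.5 µM in dispensed solution, before mixing | measured by = fluorescence polarization (mP), excitation 525 nm, emission 598 nm | incubation = enzyme-compound preincubation 30 min, then probe labeling 45 min, 25 °C | buffer or medium = Tris-NaCl-Pluronic buffer, pH 8.0 | compound = single dose 7.94 µM | also added = FP-Rh probe, 375 nM dispensing solution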
RBBP9 confirm = human RBBP9 inhibitors, retest, confirmation, biochemical, fluorescence polarization, FP-Rh probe, triplicate; shares compounds with RBBP9 inh; recombinant RBBP9; inhibition, % at 7.94 µM; 36% of 410 active; AID 1537, 2009;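 active = inhibition above the hit cutoff derived for the primary screen, cut at about 15% in these data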;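 note: 0% = RBBP9 with DMSO and 100% = wells lacking RBBP9 protein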
* hit, by the source's call.

`CCOc1cc(-c2ccc(N)c(OCC)c2)ccc1N` gave TNF death inh -1, L929 necroptosis -1, Tb hexokinase -5, Lipid droplet -14, PfM18AAP inh -8, RBBP9 inh 16* and RBBP9 confirm 29*.
For COc1ccccc1NC(=O)c1cc2cc(Br)ccc2cc1O the results were TNF death inh -8, L929 necroptosis 3, Tb hexokinase 11, Lipid droplet 14, PfM18AAP inh 1, RBBP9 inh 19* and RBBP9 confirm 30*.
CC(=O)c1c(C(C)=O)c(C)n(-c2cccc3cccnc23)c1C was read as TNF death inh -1, L929 necroptosis -2, Tb hexokinase 3, Lipid droplet 0, PfM18AAP inh 4, RBBP9 inh 29* and RBBP9 confirm 4.
`O=C(c1ccccc1)N1CCN(c2ccc([N+](=O)[O-])cc2-n2cccc2)CC1` gave TNF death inh 2, L929 necroptosis -1, Tb hexokinase -12, Lipid droplet -9, PfM18AAP inh 8, RBBP9 inh 14* and RBBP9 confirm 1.
Screening Cc1ccc(OCC(=O)NNC(=O)c2ccc(NC(=O)C3CC3)cc2)c(C)c1 returned Lipid droplet -1 and PfM18AAP inh 4.
CN(C(=O)CSC1=NC2C(N=N1)c1cc(Br)ccc1N2C)C1CCCCC1 (stereo unspecified) was read as TNF death inh 0, L929 necroptosis 2, Tb hexokinase -3, Lipid droplet -4, PfM18AAP inh 0 and RBBP9 inh -6.
CC(=O)Nc1ccc(OC(=O)N2CCCC2)cc1 was read as Lipid droplet 5 and PfM18AAP inh 0.
For O=Nc1c(O)[nH]c2ccc(F)cc12 the results were TNF death inh -1, L929 necroptosis 40, Tb hexokinase -2, Lipid droplet 3, PfM18AAP inh -4 and RBBP9 inh 10.
Screening Cc1ccc(NC2c3ncccc3C(=O)N2c2ccccc2C)cc1C (stereo unspecified) returned TNF death inh -1, L929 necroptosis 0, Tb hexokinase -10, PfM18AAP inh 29*, RBBP9 inh 18* and RBBP9 confirm 24*.
For O=C(NCCc1ccc(Cl)cc1)c1ccc(Br)s1 the results were Lipid droplet -21 and PfM18AAP inh 0.
Cc1cccc2cc(CN(CCCN(C)C)C(=S)NCCc3ccccc3)c(=O)[nH]c12 was read as TNF death inh 7, L929 necroptosis -1, Tb hexokinase -1, Lipid droplet -2, PfM18AAP inh 0, RBBP9 inh 17* and RBBP9 confirm 27*.
For CCCCCCOc1ccc(C(=O)O)cc1 the results were TNF death inh 1, L929 necroptosis 0, Tb hexokinase -18, Lipid droplet 4, PfM18AAP inh -6 and RBBP9 inh 0.
O=C1c2ccccc2NC(c2cccc(O)c2)N1Cc1ccco1 (stereo unspecified) was read as TNF death inh -2, L929 necroptosis 0, Tb hexokinase -7, Lipid droplet -11, PfM18AAP inh 5, RBBP9 inh 15* and RBBP9 confirm 29*.
For CCCc1nnc(SCC(=O)Nc2nccs2)o1 the results were Lipid droplet 9 and PfM18AAP inh 4.
Screening Cc1ccc(C(=O)NC(=O)CSc2nncn2C)cc1 returned Lipid droplet 7 and PfM18AAP inh -1.
O=C(O)c1ccccc1N/N=C\c1ccnc2ccccc12 was read as TNF death inh -3, L929 necroptosis 0, Tb hexokinase -7, PfM18AAP inh 2 and RBBP9 inh -5.
Cc1nnc(Sc2cc(NCCCO)c([N+](=O)[O-])c3nonc23)s1 was read as TNF death inh -18, L929 necroptosis 25, Tb hexokinase -12, Lipid droplet -6, PfM18AAP inh -56, RBBP9 inh 22* and RBBP9 confirm 30*.
CCN=C1S/C(=C\c2cc(OCC)c(O)cc2Br)C(=O)N1CC was read as TNF death inh -5, L929 necroptosis 0, Tb hexokinase -7, Lipid droplet -20, PfM18AAP inh 16, RBBP9 inh 24* and RBBP9 confirm 6.
Screening C/C(Cc1ccccc1)=N\NC(=O)CNC(=O)c1cccc(Cl)c1 returned TNF death inh 2, L929 necroptosis 0, Tb hexokinase -2, Lipid droplet 4, PfM18AAP inh 0, RBBP9 inh 21* and RBBP9 confirm -3.
Cc1cccc(N/N=C(\C=N\N)C(=O)c2ccc(Br)cc2)c1 was read as TNF death inh 1, L929 necroptosis 2, Tb hexokinase 8, Lipid droplet 32, PfM18AAP inh 2 and RBBP9 inh -10.
For CC1(C)NC(=O)NC2(C)NC(=O)NC(C)(C)C12 (stereo unspecified) the results were TNF death inh -2, L929 necroptosis 0, Tb hexokinase -2, PfM18AAP inh 6, RBBP9 inh 20* and RBBP9 confirm 11.
O=C(NCC1CCCO1)C1CC(=O)N(c2ccccc2)C1 (stereo unspecified) was read as Lipid droplet 4 and PfM18AAP inh 1.
Screening CNC(=O)COC(=O)c1cc(-c2ccccc2)nn1-c1ccccc1 returned TNF death inh 0, L929 necroptosis 2, Tb hexokinase -3, Lipid droplet 1, PfM18AAP inh -1 and RBBP9 inh -7.
O=C(c1cc(C2CC2)on1)N1CCCC(N2CCN(c3ccc(F)cc3)CC2)C1 (stereo unspecified) was read as Lipid droplet 13 and PfM18AAP inh 5.
Screening CCOc1ccc(S(=O)(=O)Nc2ccc(Cl)cn2)c(C)c1C returned TNF death inh -2, L929 necroptosis 0, Tb hexokinase -1, Lipid droplet -28, PfM18AAP inh 0, RBBP9 inh 17* and RBBP9 confirm 3.
